# Only some compounds are listed: those with a hit (about 5.9% of all), similar ones and a draw of the others.
# Pf Dd2 inh – P. falciparum Dd2 growth inhibitors, primary screen, SYBR Green fluorescence, single dose replicates; 94,000 compounds, 2.3% hits; activity change, % at 10 µM; AID 1159554, 2015; 72 h; stronger effect = lower value; in the data active = activity change below about -80%
# T cruzi growth – T. cruzi intracellular proliferation inhibitors, primary screen, cell-based, beta-gal Tulahuen parasites, NIH3T3 host, luminescence | T. cruzi beta-gal in NIH3T3, GalScreen luminescence, 90 h | inhibition, % at 8.34 µM | 77,000 compounds, 5.9% hits | AID 624255, 2012;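 active = mean inhibition above about 93%, with at least 55% of replicates each passing it, limit read from the data, passing the limit was not always enough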
# IDH1 mut inh – inhibitors of IDH1 R132H reductase, primary screen, biochemical, plate reader, single point; Isocitrate dehydrogenase [NADP] cytoplasmic (Homo sapiens), O75874; diaphorase/resazurin fluorescence, 60 min; inhibition, % at 10 µM; 70,000 compounds, 0.18% hits; AID 624101, 2012; in the data active = inhibition above about 34%
# Target sequence (O75874 whole entry R132H): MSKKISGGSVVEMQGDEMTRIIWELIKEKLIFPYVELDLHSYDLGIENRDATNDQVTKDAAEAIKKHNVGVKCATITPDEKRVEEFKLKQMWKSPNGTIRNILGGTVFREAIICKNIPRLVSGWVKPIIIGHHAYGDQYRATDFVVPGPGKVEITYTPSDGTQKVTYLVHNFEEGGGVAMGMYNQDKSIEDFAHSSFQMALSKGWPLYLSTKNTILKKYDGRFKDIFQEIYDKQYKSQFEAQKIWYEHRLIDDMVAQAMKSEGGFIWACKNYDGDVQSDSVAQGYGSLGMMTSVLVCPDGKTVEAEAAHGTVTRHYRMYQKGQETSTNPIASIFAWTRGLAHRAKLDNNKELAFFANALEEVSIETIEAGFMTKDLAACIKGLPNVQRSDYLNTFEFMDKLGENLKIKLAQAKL
# GASC1 inh – inhibitors of GASC-1 (KDM4C) histone demethylase, primary screen, biochemical, single concentration HTS; Lysine-specific demethylase 4C (Homo sapiens), Q9H3R0; GST-KDM4C 2-372, H3K9me3 peptide, LANCE TR-FRET; inhibition, % at 12.5 µM; 96,000 compounds, 0.15% hits; AID 720574, 2013;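 active = mean replicate inhibition above about 25%, with at least 55% of replicates also reaching it, limit read from the data, passing the limit was not always enough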
#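 Test system – GST-tagged GASC-1 (JMJD2C) catalytic fragment, aa 2-372 · Medium – HEPES buffer, pH 7.5, plus ascorbate · Reagent – H3K9me3 peptide with Fe(II)/2OG · Compound – one test concentration per compound · Timing – 30 min reaction, 60 min detection, RT · Technique – TR-FRET with Eu antibody and ULight streptavidin, EDTA stop · Read-out basis – inhibition from TR-FRET ratio decrease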
# Hits are given with their value; . = inactive; ? = inconclusive; / = no result given; ! = not active in a repeat.
SMILES,Pf Dd2 inh,T cruzi growth,IDH1 mut inh,GASC1 inh
CCCN(C)C[C@H]1Oc2cc(C#Cc3cccnc3)ccc2S(=O)(=O)N([C@H](C)CO)C[C@H]1C,-89,.,.,.
Cc1ccc(S(=O)(=O)NCC[C@@H]2CC[C@H](NC(=O)CC3CC3)[C@@H](CO)O2)cc1,.,.,.,39
COc1ccc(S(=O)(=O)N(C)C[C@@H]2OCCCC[C@H](C)Oc3ccc(NC(=O)Cc4ccccc4)cc3C(=O)N([C@H](C)CO)C[C@H]2C)cc1,-84,.,.,.
CCS(=O)(=O)N1CCCCN2[C@H](CO)[C@H](c3ccc(C#Cc4ccccn4)cc3)[C@@H]2C1,.,.,/,.
C[C@@H]1CCCCO[C@@H](CN(C)C(=O)c2ccccc2)[C@H](C)CN([C@H](C)CO)C(=O)c2cc(NC(=O)Nc3cccc4ccccc34)ccc2O1,.,102,/,.
C[C@@H]1CN([C@@H](C)CO)C(=O)c2cccc(NS(=O)(=O)c3ccc(F)cc3)c2O[C@@H]1CN(C)Cc1ccc(C(=O)Nc2ccccc2N)cc1,-90,.,/,.
C[C@@H]1CN([C@@H](C)CO)C(=O)c2cc(NC(=O)Cc3cn(C)c4ccccc34)ccc2O[C@H]1CN(C)S(=O)(=O)c1ccccc1,.,.,/,/
O=C(COc1ccccc1[N+](=O)[O-])Nc1cc(-c2nc3ccccc3s2)c(Cl)cc1Cl,/,/,.,/
C[C@@H]1CN([C@@H](C)CO)C(=O)c2cccc(NC(=O)CCCCCC(=O)Nc3ccccc3N)c2O[C@@H]1CN(C)S(=O)(=O)c1ccccc1,-90,/,/,.
CC(=O)Nc1cccc(-c2nnc(SCC(=O)Nc3ccccc3F)n2C)c1,/,/,.,/
C[C@@H]1CCCCO[C@H](CN(C)Cc2ccc(C(=O)Nc3ccccc3N)cc2)[C@@H](C)CN([C@@H](C)CO)C(=O)c2cc(NS(=O)(=O)c3ccc(Cl)cc3)ccc2O1,-84.9,.,/,.
COc1cccc(CN2CC3(CCN(Cc4ccccn4)CC3)c3c([nH]c4cc(OC)ccc34)[C@@H]2CO)c1,-88.8,/,/,.
C[C@H](CO)N1C[C@H](C)[C@@H](CN(C)C(=O)Nc2ccc3c(c2)OCO3)Oc2ccc(NC(=O)Nc3ccc(C(F)(F)F)cc3)cc2CC1=O,-93,/,/,.
COc1ccc(S(=O)(=O)N(C)C[C@@H]2OCCCC[C@H](C)Oc3ccc(NC(=O)Cc4ccccc4)cc3C(=O)N([C@@H](C)CO)C[C@@H]2C)cc1,-83,.,.,.
O=C(CSc1nnc(-c2cccc(Br)c2)n1-c1ccccc1)Nc1ccc(Cl)cc1,/,/,.,/
O=C(N/N=C/c1cccc(Br)c1)c1ccccn1,/,/,.,/
COc1ccc(-c2nnc(SCC(=O)Nc3cc(Cl)c(Cl)cc3Cl)n2C)cc1,/,/,.,/
O=C(C1CCCC1)N1CC(=O)N2[C@H](CO)[C@@H](c3ccc(C#CCc4ccccc4)cc3)[C@@H]2C1,?,/,/,.
C[C@H]1CCCCO[C@H](CN(C)CC2CC2)[C@@H](C)CN([C@@H](C)CO)C(=O)c2cc(NC(=O)Nc3ccc(C(F)(F)F)cc3)ccc2O1,-85,.,/,/
OC[C@@H]1[C@H](c2ccc(-c3ccc(F)cc3)cc2)[C@H](CNC2CCCC2)N1CCC(F)(F)F,-89,/,/,.
CO[C@H]1CN(C)C(=O)c2ccc(NC(=O)CC(F)(F)F)cc2OC[C@@H](C)N(CC2CC2)C[C@H]1C,-86,/,/,.
O=C(COc1ccccc1)Nc1ccc(Cl)cc1C(=O)O,/,/,.,/
COc1ccc(-c2ccc3c(c2)O[C@H](CN(C)C(C)=O)[C@@H](C)CN([C@H](C)CO)S3(=O)=O)cc1,.,.,53.6,55.9
C=C(CC[C@@H](C)[C@H]1CCC2(C)C3=C(C[C@H](O)[C@]12C)[C@@]1(C)CC[C@@H](OC(=O)CC(=O)O)C(C)(C)C1CC3)[C@@H](C)C(=O)O (some centres not stated),/,/,.,/
O=C(CSc1ncnc2sc3c(c12)CCCCC3)Nc1ccc2c(c1)OCCO2,/,/,.,/
SMILES,Pf Dd2 inh,T cruzi growth,IDH1 mut inh,GASC1 inh
Cc1noc(C)c1S(=O)(=O)Nc1ccc2c(c1)CC(=O)N([C@H](C)CO)C[C@@H](C)[C@@H](CN(C)Cc1ccc(C(=O)Nc3ccccc3N)cc1)O2,-88.5,/,.,.
C[C@@H]1CN([C@H](C)CO)C(=O)c2cc(NC(=O)Nc3ccccc3)ccc2O[C@@H](C)CCCCO[C@@H]1CN(C)Cc1ccc(C(F)(F)F)cc1,-85,.,.,.
C[C@H]1CN([C@@H](C)CO)C(=O)c2cc(NC(=O)Cc3cn(C)c4ccccc34)ccc2O[C@H]1CN(C)S(=O)(=O)c1cccs1,-89.8,.,.,.
C[C@@H]1CCCCO[C@H](CN(C)S(=O)(=O)c2ccc(Cl)cc2)[C@@H](C)CN([C@@H](C)CO)C(=O)c2cc(NC(=O)c3ccccc3)ccc2O1,-83,.,.,.
C[C@@H]1CN([C@H](C)CO)C(=O)c2cccc(NC(=O)CCCCCC(=O)Nc3ccccc3N)c2O[C@@H]1CN(C)S(=O)(=O)c1cccs1,-84,/,/,.
COc1cccc(NC(=O)N2[C@H](CO)[C@H](c3ccccc3)[C@H]2CNC(C)C)c1,.,.,/,.
CC(C)NC(=O)Nc1ccc2c(c1)C(=O)N([C@@H](C)CO)C[C@@H](C)[C@@H](CN(C)C(=O)NC1CCCCC1)OCCCC[C@H](C)O2,.,.,.,.
C[C@H](CO)N1C[C@H](C)[C@@H](CN(C)Cc2ccc(C(=O)Nc3ccccc3N)cc2)Oc2ccc(NC(=O)Nc3ccc(F)cc3)cc2CC1=O,.,.,.,.
C[C@@H]1CN([C@H](C)CO)S(=O)(=O)c2ccc(C#CC3CC3)cc2O[C@H]1CN(C)Cc1cccnc1,.,/,60,.
C[C@@H]1CN([C@@H](C)CO)C(=O)c2cc(NC(=O)Nc3cccc4ccccc34)ccc2O[C@@H](C)CCCCO[C@@H]1CN(C)C(=O)c1ccccc1,.,.,/,.
CN(C)C(=O)c1ccc(-c2ccc([C@@H]3[C@@H](CO)N4CCCCN(C(=O)C5CCC5)C[C@@H]34)cc2)cc1,.,.,/,/
OC[C@@H]1[C@@H](c2ccc(-c3ccccc3F)cc2)[C@@H]2CN(Cc3cccnc3)CCCCN12,.,.,/,.
COc1cccc(-c2cccc(-c3nc(C(=O)Nc4ccc(-c5ccccc5)cc4)cc4c3[C@@H](CCO)N(S(=O)C(C)(C)C)C4)c2)c1 (some centres not stated),-84.2,/,/,.
C[C@@H]1CCCCO[C@@H](CN(C)C(=O)Nc2ccc(C(F)(F)F)cc2)[C@@H](C)CN([C@H](C)CO)C(=O)c2cc(NC(=O)Nc3cccc4ccccc34)ccc2O1,.,/,.,.
Cc1ccc(S(=O)(=O)N(C)C[C@@H]2Oc3ccc(NC(=O)CCCCCC(=O)Nc4ccccc4N)cc3CC(=O)N([C@H](C)CO)C[C@@H]2C)cc1,-87,.,.,.
COc1ccc(S(=O)(=O)N(C)C[C@H]2Oc3ccc(NC(=O)Cn4cnnn4)cc3C(=O)N([C@H](C)CO)C[C@@H]2C)cc1,.,.,.,.
C[C@H]1CN([C@@H](C)CO)C(=O)c2cc(C#Cc3ccccc3)cnc2O[C@H]1CN(C)S(=O)(=O)c1ccccc1F,.,.,.,/
C[C@@H]1CCCCO[C@H](CN(C)S(=O)(=O)c2ccc(F)cc2)[C@@H](C)CN([C@@H](C)CO)C(=O)c2cc(NC(=O)c3ccccc3)ccc2O1,-84,/,.,.
C[C@H]1CN([C@@H](C)CO)S(=O)(=O)c2ccc(C#CC3CC3)cc2O[C@H]1CN(C)Cc1cccc(F)c1,.,/,.,.
COc1ccc(C)cc1Nc1nc(N)nc(-c2oc3ccccc3c2C)n1,/,/,.,/
